Where “and” joins values, the source holds several entries; their conditions need not be identical. Identical values can stand only once.
Assays:
Canis familiaris [1] = test: Ex vivo inhibition of platelet aggregation in canine whole blood/collagen at a dose of 3 mg/kg after i.d. administration; range is 90-100; format: functional; conditions: Canis lupus familiaris, route intraduodenal
In short: (§1)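 Conscious dogs dosed either by intravenous bolus or by short intraduodenal infusion through a catheter, at 0.3–3 mg/kg. Blood was drawn serially for up to 390 min. Platelet aggregation was measured ex vivo in collagen-stimulated canine whole blood. The readouts were maximal % inhibition, time to maximal inhibition, duration of maximal inhibition, and % inhibition at 390 min.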

Canis familiaris [2] = test: Ex vivo inhibition of platelet aggregation in canine whole blood/collagen at a dose of 0.3 mg/kg after i.v. administration; range is 90-100; format: functional; conditions: Canis lupus familiaris, route intravenous; in short: as §1
Canis familiaris [3] = test: Ex vivo inhibition of platelet aggregation in canine whole blood/collagen at a dose of 0.3 mg/kg after i.v. administration at 390 min; format: functional; conditions: Canis lupus familiaris, 6.5 h, route intravenous; in short: as §1
[4] = molecular target: Integrin alpha-IIb/beta-3 (Homo sapiens, UniProt P05106+P08514); test: Inhibition of binding to purified integrin alphaIIb-beta3 of human platelets
Homo sapiens = organism: Homo sapiens; test: In vitro Inhibitory activity against patelet aggregation in human platelet-rich plasma induced by ADP; format: functional
Canis familiaris [5] = organism: Canis familiaris; test: Duration for maximal inhibition of platelet aggregation in canine; format: functional, Canis lupus familiaris; in short: as §1
Canis familiaris [6] = test: Ex vivo inhibition of platelet aggregation in canine whole blood/collagen at a dose of 0.3 mg/kg after i.d. administration at 390 min; format: functional; conditions: Canis lupus familiaris, 6.5 h, route intraduodenal; in short: as §1
Canis familiaris [7] = organism: Canis familiaris; test: Time required for maximal inhibition of platelet aggregation in canine; format: functional, Canis lupus familiaris; in short: as §1
Canis familiaris [8] = test: Ex vivo inhibition of platelet aggregation in canine whole blood/collagen at a dose of 0.3 mg/kg after i.d. administration; […]; format: functional; conditions: Canis lupus familiaris, route intraduodenal; in short: as §1

Sequence of Integrin alpha-IIb/beta-3 (P05106 27-788 limits assumed): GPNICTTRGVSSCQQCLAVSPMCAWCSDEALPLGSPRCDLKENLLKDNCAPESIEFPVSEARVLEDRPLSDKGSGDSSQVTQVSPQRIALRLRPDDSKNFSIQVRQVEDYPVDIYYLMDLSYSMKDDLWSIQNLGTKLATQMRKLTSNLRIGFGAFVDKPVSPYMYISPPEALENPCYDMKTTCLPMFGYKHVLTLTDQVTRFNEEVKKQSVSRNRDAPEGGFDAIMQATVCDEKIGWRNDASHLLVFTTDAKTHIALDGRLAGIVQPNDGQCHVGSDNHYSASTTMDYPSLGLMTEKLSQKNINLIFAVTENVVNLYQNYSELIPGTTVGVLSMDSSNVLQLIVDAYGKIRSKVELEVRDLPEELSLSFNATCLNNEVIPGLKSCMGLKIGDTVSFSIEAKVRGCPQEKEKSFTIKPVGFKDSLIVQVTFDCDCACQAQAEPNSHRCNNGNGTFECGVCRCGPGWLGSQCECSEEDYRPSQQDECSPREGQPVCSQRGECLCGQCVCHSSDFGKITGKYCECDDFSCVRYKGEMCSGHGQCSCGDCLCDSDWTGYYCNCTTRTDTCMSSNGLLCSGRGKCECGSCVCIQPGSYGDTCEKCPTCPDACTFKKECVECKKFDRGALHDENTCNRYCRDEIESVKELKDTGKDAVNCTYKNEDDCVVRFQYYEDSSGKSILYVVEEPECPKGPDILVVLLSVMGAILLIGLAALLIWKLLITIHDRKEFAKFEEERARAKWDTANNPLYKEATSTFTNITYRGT
Sequence of Integrin alpha-IIb/beta-3 (P08514 32-887 limits assumed): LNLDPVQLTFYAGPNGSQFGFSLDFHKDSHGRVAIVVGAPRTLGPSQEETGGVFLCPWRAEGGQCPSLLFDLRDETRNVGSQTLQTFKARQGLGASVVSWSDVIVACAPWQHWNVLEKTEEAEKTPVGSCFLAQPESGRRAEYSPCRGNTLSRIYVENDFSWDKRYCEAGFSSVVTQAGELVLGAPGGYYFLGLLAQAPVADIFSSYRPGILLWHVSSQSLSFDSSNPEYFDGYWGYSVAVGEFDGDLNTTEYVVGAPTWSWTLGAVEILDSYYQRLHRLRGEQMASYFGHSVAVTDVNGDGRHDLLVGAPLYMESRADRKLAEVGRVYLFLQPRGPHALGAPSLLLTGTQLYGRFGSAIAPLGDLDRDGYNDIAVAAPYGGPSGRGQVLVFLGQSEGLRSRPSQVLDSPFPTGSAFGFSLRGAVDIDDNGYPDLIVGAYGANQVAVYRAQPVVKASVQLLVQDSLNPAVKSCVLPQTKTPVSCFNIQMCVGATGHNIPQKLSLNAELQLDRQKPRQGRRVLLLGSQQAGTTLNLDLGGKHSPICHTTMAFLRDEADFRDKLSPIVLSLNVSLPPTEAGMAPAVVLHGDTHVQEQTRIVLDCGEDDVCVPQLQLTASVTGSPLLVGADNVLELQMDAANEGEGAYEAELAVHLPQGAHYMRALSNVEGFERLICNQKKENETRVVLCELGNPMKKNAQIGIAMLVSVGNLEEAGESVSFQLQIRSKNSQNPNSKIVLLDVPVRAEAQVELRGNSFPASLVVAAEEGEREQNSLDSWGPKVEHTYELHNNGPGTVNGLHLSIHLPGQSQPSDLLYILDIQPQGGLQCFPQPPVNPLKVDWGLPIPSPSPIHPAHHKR
Sequence of Integrin alpha-IIb/beta-3 (P08514 891-1039 limits assumed): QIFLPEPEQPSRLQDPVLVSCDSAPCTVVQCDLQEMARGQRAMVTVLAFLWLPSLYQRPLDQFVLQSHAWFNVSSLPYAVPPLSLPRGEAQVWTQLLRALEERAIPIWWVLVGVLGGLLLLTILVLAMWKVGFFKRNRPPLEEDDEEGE

Compound	Ki [4]	IC50 (Homo sapiens)	also measured
CN1Cc2cc(C(=O)N3CCC(C4CCNCC4)CC3)ccc2NC(CC(=O)O)C1=O (configuration not stated)	4 nM	106 nM	inhibition in vivo at 3 mg/kg (Canis familiaris [1]): 90%; inhibition in vivo at 0.3 mg/kg (Canis familiaris [2]): 90%; inhibition in vivo at 0.3 mg/kg (Canis familiaris [3]): 50%; Duration (Canis familiaris [5]): 240 min; inhibition in vivo at 0.3 mg/kg (Canis familiaris [6]): 60%; Time (Canis familiaris [7]): 5 min and 10 min
O=C(O)CC1Nc2ccc(C(=O)N3CCC(C4CCNCC4)CC3)cc2CN(CCc2ccccc2)C1=O (configuration not stated)	1.5 nM	20 nM	inhibition in vivo at 0.3 mg/kg (Canis familiaris [8]): 70%; inhibition in vivo at 0.3 mg/kg (Canis familiaris [2]): 90%; Duration (Canis familiaris [5]): 140 min; Time (Canis familiaris [7]): 10 min and 30 min
CN(CCCC1CCNCC1)C(=O)c1ccc2c(c1)CN(CCc1ccccc1)C(=O)C(CC(=O)O)N2 (configuration not stated)	8 nM	60 nM	–
N=C(N)c1ccc(NC(=O)c2ccc3c(c2)NC(CC(=O)O)C(=O)N(CCc2ccccc2)C3)cc1 (configuration not stated)	2.8 nM	–	–
N=C(N)c1cccc(NC(=O)c2ccc3c(c2)CN(CCc2ccccc2)C(=O)C(CC(=O)O)N3)c1 (configuration not stated)	26 nM	380 nM	–
CN(C(=O)c1ccc2c(c1)NC(CC(=O)O)C(=O)N(CCc1ccccc1)C2)c1ccc(C(=N)N)cc1 (configuration not stated)	1.6 nM	65 nM	–
CN1C(=O)c2ccccc2SSc2ccccc2NC(=O)[C@H](CC(=O)O)NC(=O)CNC(=O)[C@@H]1CCCN=C(N)N [SKF-107260]	–	57 nM	–

Reference: ChEMBL document CHEMBL1129030, “Potent, selective, orally active 3-oxo-1,4-benzodiazepine GPIIb/IIIa integrin antagonists” (J Med Chem, 1996)
